Active and inactive are the calls of the source. No cut-off for these calls is given here.
Columns and labels:
[1] = Displacement of […] from 5-hydroxytryptamine 1 receptor of rat cortex
[2] = biological target: Serotonin 2 (5-HT2) receptor (Rattus norvegicus, UniProt P30994+P08909+P14842); assay: Displacement of [3H]ketanserin from 5-hydroxytryptamine 2 receptor of rat cortex
Outline: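 Rat tissue homogenate (4 mg wet weight per assay) in 50 mM Tris, 5 mM MgCl2, 0.5 mM EDTA, pH 7.4 at 37 °C, competed against 0.4 nM [3H]ketanserin. Bound ligand was collected on glass fiber filters and counted by liquid scintillation. Assays were run in triplicate. IC50 came from a 23-point curve by nonlinear least-squares fitting, and Ki = IC50/(1 + [D]/KD).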

Rattus norvegicus [3] = assay: Stimulus generalization in DOM-trained rats at dosage 0.1 mg/kg. Number of animals responding/number of animals are 3/3; type: functional
Rattus norvegicus [4] = assay: Stimulus generalization in DOM-trained rats at dosage 0.5 mg/kg. Number of animals responding/number of animals are 2/3; type: functional
Rattus norvegicus [5] = assay: Stimulus generalization in TFMPP-trained rats at dosage 1.0 mg/kg. Number of animals responding/number of animals are 5/5; type: functional
Rattus norvegicus [6] = assay: Stimulus generalization in TFMPP-trained rats at dosage 1.2 mg/kg. Number of animals responding/number of animals are 5/5; type: functional
Rattus norvegicus [7] = assay: Stimulus generalization in TFMPP-trained rats at dosage 0.1 mg/kg. Number of animals responding/number of animals are 4/5; type: functional
Rattus norvegicus [8] = assay: Stimulus generalization in TFMPP-trained rats at dosage 0.4 mg/kg. Number of animals responding/number of animals are 3/4; type: functional
Rattus norvegicus [9] = assay: Stimulus generalization in TFMPP-trained rats at dosage 0.05 mg/kg. Number of animals responding/number of animals are 4/4; type: functional
Rattus norvegicus [10] = assay: Stimulus generalization in DOM-trained rats at dosage 1.0 mg/kg. Number of animals responding/number of animals are 0/3; D=Disruption of behavior; type: functional, organism-based; design: dose 1 mg/kg
Rattus norvegicus [11] = assay: Stimulus generalization in TFMPP-trained rats at dosage 10 mg/kg. Number of animals responding/number of animals are 5/5; type: functional
Rattus norvegicus [12] = assay: Stimulus generalization in TFMPP-trained rats at dosage 2.0 mg/kg. Number of animals responding/number of animals are 4/4; type: functional
Rattus norvegicus [13] = assay: Stimulus generalization in TFMPP-trained rats at dosage 5.0 mg/kg. Number of animals responding/number of animals are 4/4; type: functional
Rattus norvegicus [14] = assay: Stimulus generalization in TFMPP-trained rats at dosage 0.3 mg/kg. Number of animals responding/number of animals are 3/3; type: functional
Rattus norvegicus [15] = assay: Stimulus generalization in DOM-trained rats at dosage 12 mg/kg. Number of animals responding/number of animals are 4/4; type: functional
Rattus norvegicus [16] = assay: Stimulus generalization in DOM-trained rats at dosage 13.5 mg/kg. Number of animals responding/number of animals are 3/4; type: functional
Rattus norvegicus [17] = assay: Stimulus generalization in DOM-trained rats at dosage 14.0 mg/kg. Number of animals responding/number of animals are 1/5; D=Disruption of behavior; type: functional, organism-based; design: dose 14 mg/kg
Rattus norvegicus [18] = assay: Stimulus generalization in DOM-trained rats at dosage 15 mg/kg. Number of animals responding/number of animals are 1/4; D=Disruption of behavior; type: functional, organism-based; design: dose 15 mg/kg
Rattus norvegicus [19] = assay: Stimulus generalization in DOM-trained rats at dosage 18 mg/kg. Number of animals responding/number of animals are 0/4; D=Disruption of behavior; type: functional, organism-based; design: dose 18 mg/kg
Rattus norvegicus [20] = assay: Stimulus generalization in TFMPP-trained rats at dosage 1.2 mg/kg. Number of animals responding/number of animals are 4/4; type: functional
Rattus norvegicus [21] = assay: Stimulus generalization in TFMPP-trained rats at dosage 10 mg/kg. Number of animals responding/number of animals are 3/3; type: functional
Rattus norvegicus [22] = assay: Stimulus generalization in TFMPP-trained rats at dosage 15 mg/kg. Number of animals responding/number of animals are 3/3; type: functional
Rattus norvegicus [23] = assay: Stimulus generalization in TFMPP-trained rats at dosage 3.0 mg/kg. Number of animals responding/number of animals are 4/4; type: functional
Rattus norvegicus [24] = assay: Stimulus generalization in TFMPP-trained rats at dosage 6.0 mg/kg. Number of animals responding/number of animals are 4/4; type: functional
Rattus norvegicus [25] = assay: Stimulus generalization in DOM-trained rats at dosage 6.0 mg/kg. Number of animals responding/number of animals are 5/5; type: functional
Rattus norvegicus [26] = assay: Compound was evaluated for ED50 in DOM-trained rats at dosage 9.0 mg/kg. Number of animals responding/number of animals are 3/3; type: functional
Rattus norvegicus [27] = assay: Stimulus generalization in DOM-trained rats at dosage 1.0 mg/kg. Number of animals responding/number of animals are 3/3; type: functional
Rattus norvegicus [28] = assay: Stimulus generalization in DOM-trained rats at dosage 3.0 mg/kg. Number of animals responding/number of animals are 3/3; type: functional
Rattus norvegicus [29] = assay: Stimulus generalization in DOM-trained rats at dosage 5.0 mg/kg. Number of animals responding/number of animals are 3/3; type: functional
Rattus norvegicus [30] = assay: Stimulus generalization in DOM-trained rats at dosage 8.0 mg/kg. Number of animals responding/number of animals are 3/3; type: functional
Rattus norvegicus [31] = assay: Stimulus generalization in DOM-trained rats at dosage 9.0 mg/kg. Number of animals responding/number of animals are 3/3; type: functional
Rattus norvegicus [32] = assay: Compound was evaluated for Effective Dose DOM-trained rats at dosage 12.0 mg/kg. Number of animals responding/number of animals are 5/5; type: functional
Rattus norvegicus [33] = assay: Stimulus generalization in DOM-trained rats at dosage 12.0 mg/kg. Number of animals responding/number of animals are 5/5; type: functional
Rattus norvegicus [34] = assay: Stimulus generalization in DOM-trained rats at dosage 4.0 mg/kg. Number of animals responding/number of animals are 5/5; type: functional
Rattus norvegicus [35] = assay: Stimulus generalization in DOM-trained rats at dosage 6.0 mg/kg. Number of animals responding/number of animals are 4/4; type: functional
Rattus norvegicus [36] = assay: Stimulus generalization in TFMPP-trained rats at dosage 1.5 mg/kg. Number of animals responding/number of animals are 3/3; type: functional
Rattus norvegicus [37] = assay: Stimulus generalization in TFMPP-trained rats at dosage 12.0 mg/kg. Number of animals responding/number of animals are 2/3; type: functional
Rattus norvegicus [38] = assay: Stimulus generalization in TFMPP-trained rats at dosage 12.5 mg/kg. Number of animals responding/number of animals are 0/3; Disruption of Behavior; type: functional, organism-based; design: dose 12.5 mg/kg
Rattus norvegicus [39] = assay: Stimulus generalization in TFMPP-trained rats at dosage 5.0 mg/kg. Number of animals responding/number of animals are 3/3; type: functional
Rattus norvegicus [40] = assay: Stimulus generalization in TFMPP-trained rats at dosage 8.0 mg/kg. Number of animals responding/number of animals are 3/3; type: functional
Rattus norvegicus [41] = assay: Stimulus generalization in DOM-trained rats at dosage 8.0 mg/kg. Number of animals responding/number of animals are 5/5; type: functional
Rattus norvegicus [42] = assay: Compound was evaluated for ED50 in TFMPP-trained rats at dosage 0.50 mg/kg. Number of animals responding/number of animals are 4/4; type: functional
Rattus norvegicus [43] = assay: Stimulus generalization in TFMPP-trained rats at dosage 0.50 mg/kg. Number of animals responding/number of animals are 5/5; type: functional; conditions: dose 0.5 mg/kg
Rattus norvegicus [44] = assay: Stimulus generalization in TFMPP-trained rats at dosage 0.20 mg/kg. Number of animals responding/number of animals are 4/4; type: functional; conditions: dose 0.2 mg/kg
Rattus norvegicus [45] = assay: Stimulus generalization in TFMPP-trained rats at dosage 0.30 mg/kg. Number of animals responding/number of animals are 4/4; type: functional; conditions: dose 0.3 mg/kg
Rattus norvegicus [46] = assay: Stimulus generalization in TFMPP-trained rats at dosage 0.35 mg/kg. Number of animals responding/number of animals are 4/4; type: functional
Rattus norvegicus [47] = assay: Stimulus generalization in TFMPP-trained rats at dosage 0.15 mg/kg. Number of animals responding/number of animals are 3/3; type: functional
Rattus norvegicus [48] = assay: Stimulus generalization in TFMPP-trained rats at dosage 0.1 mg/kg. Number of animals responding/number of animals are 4/4; type: functional

## COc1ccccc1N1CCNCC1
[1]
  Ki: 35 nM
[2]
  Ki: 3500 nM
Rattus norvegicus [3]
  Response: 12%
Rattus norvegicus [4]
  Response: 20%
Rattus norvegicus [5]
  Response: 81%
Rattus norvegicus [6]
  Response: 94%
Rattus norvegicus [7]
  Response: 33%
Rattus norvegicus [8]
  Response: 63%
Rattus norvegicus [9]
  Response: 23%
Rattus norvegicus [10]
  Response: inactive

## COc1ccc(N)c(C(=O)CCN)c1
[1]
  Ki: 345 nM
[2]
  Ki: 8480 nM

## Oc1ccccc1N1CCNCC1
[1]
  Ki: 150 nM
[2]
  Ki: 17200 nM
Rattus norvegicus [11]
  Response: 24%
Rattus norvegicus [12]
  Response: 12%
Rattus norvegicus [13]
  Response: 22%
Rattus norvegicus [14]
  Response: 17%

## COc1ccc(OC)c(N2CCNCC2)c1
[1]
  Ki: 1040 nM
[2]
  Ki: 8430 nM
Rattus norvegicus [15]
  Response: 28%
Rattus norvegicus [16]
  Response: 22%
Rattus norvegicus [17]
  Response: inactive
Rattus norvegicus [18]
  Response: inactive
Rattus norvegicus [19]
  Response: inactive
Rattus norvegicus [20]
  Response: 14%
Rattus norvegicus [21]
  Response: 19%
Rattus norvegicus [22]
  Response: 14%
Rattus norvegicus [23]
  Response: 6%
Rattus norvegicus [24]
  Response: 14%
Rattus norvegicus [25]
  Response: 10%

## COc1ccc(OC)c(C(=O)N2CCNCC2)c1
[1]
  Ki: > 100000 nM
[2]
  Ki: > 100000 nM

## Cc1cccc(C(=O)N2CCNCC2)c1
[1]
  Ki: 20700 nM
[2]
  Ki: 49000 nM

## COc1cc(N2CCNCC2)c(OC)cc1Br
[1]
  Ki: 820 nM
[2]
  Ki: 2430 nM
Rattus norvegicus [26]
  ED50: 4.08 mg/kg
Rattus norvegicus [27]
  Response: 19%
Rattus norvegicus [28]
  Response: 31%
Rattus norvegicus [29]
  Response: 46%
Rattus norvegicus [30]
  Response: 72%
Rattus norvegicus [31]
  Response: 81%

## COc1cc(N2CCNCC2)c(OC)cc1C
[1]
  Ki: 680 nM
[2]
  Ki: 4710 nM
Rattus norvegicus [32]
  ED50: 6.23 mg/kg
Rattus norvegicus [33]
  Response: 83%
Rattus norvegicus [34]
  Response: 21%
Rattus norvegicus [35]
  Response: 53%
Rattus norvegicus [36]
  Response: 11%
Rattus norvegicus [37]
  Response: 30%
Rattus norvegicus [38]
  Response: Disrupted behaviour
Rattus norvegicus [39]
  Response: 11%
Rattus norvegicus [40]
  Response: 7%
Rattus norvegicus [41]
  Response: 68%

## FC(F)(F)c1cccc(N2CCNCC2)c1
[1]
  Ki: 20 nM
[2]
  Ki: 160 nM
Rattus norvegicus [42]
  ED50: 0.17 mg/kg
Rattus norvegicus [43]
  Response: 93%
Rattus norvegicus [44]
  Response: 51%
Rattus norvegicus [45]
  Response: 70%
Rattus norvegicus [46]
  Response: 90%
Rattus norvegicus [9]
  Response: 25%
Rattus norvegicus [47]
  Response: 42%
Rattus norvegicus [48]
  Response: 8%

## O=C(c1cccc(Cl)c1)N1CCNCC1
[1]
  Ki: 17100 nM
[2]
  Ki: 55600 nM
